Reference: ChEMBL document CHEMBL1153250, “Discovery and SAR of novel, potent and selective hexahydrobenzonaphthyridinone inhibitors of poly(ADP-ribose)polymerase-1 (PARP-1)” (Bioorg Med Chem Lett, 2010)
pEC50, pIC50: −log10 of the molar value. Active and inactive are the calls of the source. The rule behind the calls is not given here.

biological target: T1, Poly [ADP-ribose] polymerase 1 (Homo sapiens, UniProt P09874); experiment: Inhibition of human PARP1 by scintillation proximity assay; conditions: not given
T1 sequence (P09874 whole entry): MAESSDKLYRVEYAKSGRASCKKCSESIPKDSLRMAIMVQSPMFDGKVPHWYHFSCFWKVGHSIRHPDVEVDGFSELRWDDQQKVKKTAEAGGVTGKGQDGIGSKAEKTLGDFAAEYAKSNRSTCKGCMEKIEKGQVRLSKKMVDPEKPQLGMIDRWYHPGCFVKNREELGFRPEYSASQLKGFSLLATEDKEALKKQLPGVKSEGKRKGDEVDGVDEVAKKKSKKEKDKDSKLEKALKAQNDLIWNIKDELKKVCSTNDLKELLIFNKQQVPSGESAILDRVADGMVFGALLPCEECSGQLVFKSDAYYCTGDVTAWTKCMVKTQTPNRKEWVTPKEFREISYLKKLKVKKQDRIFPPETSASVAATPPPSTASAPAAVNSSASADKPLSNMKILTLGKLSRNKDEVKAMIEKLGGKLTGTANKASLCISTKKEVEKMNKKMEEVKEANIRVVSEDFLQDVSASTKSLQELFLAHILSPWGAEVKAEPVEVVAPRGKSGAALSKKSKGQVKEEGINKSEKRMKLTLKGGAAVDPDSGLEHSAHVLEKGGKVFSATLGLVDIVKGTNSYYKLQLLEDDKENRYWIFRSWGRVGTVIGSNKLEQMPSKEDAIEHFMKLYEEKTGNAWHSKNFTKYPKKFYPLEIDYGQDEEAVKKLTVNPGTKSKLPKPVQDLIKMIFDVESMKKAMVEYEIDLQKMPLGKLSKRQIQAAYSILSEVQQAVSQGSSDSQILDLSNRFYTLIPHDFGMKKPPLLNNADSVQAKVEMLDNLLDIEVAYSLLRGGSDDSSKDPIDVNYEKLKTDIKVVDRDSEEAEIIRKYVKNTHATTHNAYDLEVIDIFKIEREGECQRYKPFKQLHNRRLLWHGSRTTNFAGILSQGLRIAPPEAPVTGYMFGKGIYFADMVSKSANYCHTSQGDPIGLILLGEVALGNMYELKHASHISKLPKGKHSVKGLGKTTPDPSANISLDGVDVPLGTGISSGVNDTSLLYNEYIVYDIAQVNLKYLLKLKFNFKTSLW

Row | SMILES | pIC50
1 | O=C1NCC2c3c(cccc31)CCN2C(=O)c1ccc(C(=O)N2CCCNCC2)cc1 (configuration not stated) | 6.89
2 | O=C1NCC2c3c(cccc31)CCN2C(=O)c1cccc(C(=O)N2CCCNCC2)c1 (configuration not stated) | 7.30
3 | COc1cccc(CC(=O)N2CCc3cccc4c3C2CNC4=O)c1 (configuration not stated) | 8.30
4 | O=C1NCC2c3c(cccc31)CCN2C(=O)Cc1ccc(OCc2ccccc2)cc1 (configuration not stated) | 7.80
5 | CC(=O)N1CCC[C@H]1C(=O)N1CCc2cccc3c2C1CNC3=O (some centres not stated) | 7.85
6 | O=C1NCC2c3c(cccc31)CCN2C(=O)c1ccc(Cl)cc1 (configuration not stated) | 8.15
7 | Nc1cccc2c1CCNC2=O | 9.30
8 | Cc1csc(CC(=O)N2CCc3cccc4c3C2CNC4=O)n1 (configuration not stated) | 8.22
9 | O=C1NCC2c3c(cccc31)CCN2C(=O)CCc1ccccc1 (configuration not stated) | 8.40
10 | O=C1NCC2c3c(cccc31)CCN2C(=O)C1CCCC1 (configuration not stated) | 7.96
11 | O=C1NCC2c3c(cccc31)CCN2C(=O)CCc1cnccn1 (configuration not stated) | 8.22
12 | O=C1NCC2c3c(cccc31)CCN2C(=O)CCn1cnc2ccccc21 (configuration not stated) | 9.00
13 | O=C1NCC2c3c(cccc31)CCN2C(=O)CN1CCN(c2ccccc2)CC1 (configuration not stated) | 7.96
14 | O=C1NCC2c3c(cccc31)CCN2C(=O)C1CNC1 (configuration not stated) | 9.00
15 | O=C1NCC2c3c(cccc31)CCN2C(=O)[C@@H]1CCCN1 (some centres not stated) | 8.40
16 | O=C1NCC2c3c(cccc31)CCN2Cc1ccccc1 (configuration not stated) | 6.72
17 | O=C1NCC2c3c(cccc31)CCN2C(=O)Cc1ccccn1 (configuration not stated) | 7.89
18 | O=C1NCC2c3c(cccc31)CCN2C(=O)Cc1ccccc1 (configuration not stated) | 8.10
19 | COc1ccc(CC(=O)N2CCc3cccc4c3C2CNC4=O)cc1 (configuration not stated) | 8.22
20 | COc1ccccc1CC(=O)N1CCc2cccc3c2C1CNC3=O (configuration not stated) | 7.57
21 | Cn1cc(CCC(=O)N2CCc3cccc4c3C2CNC4=O)cn1 (configuration not stated) | 7.85
22 | CN(C)C(=O)CCC(=O)N1CCc2cccc3c2C1CNC3=O (configuration not stated) | 8.05

biological target: T1, Poly [ADP-ribose] polymerase 1; experiment: Inhibition of PARP1 in human HeLa cells assessed as inhibition of hydrogen peroxide-induced poly(ADP-ribosyl)ation; assay type: cell-based; conditions: not given

Row | SMILES | pEC50
23 | COc1cccc(CC(=O)N2CCc3cccc4c3C2CNC4=O)c1 (configuration not stated) | 5.92
24 | O=C1NCC2c3c(cccc31)CCN2C(=O)Cc1ccc(OCc2ccccc2)cc1 (configuration not stated) | 6.24
25 | CC(=O)N1CCC[C@H]1C(=O)N1CCc2cccc3c2C1CNC3=O (some centres not stated) | 5.55
26 | O=C1NCC2c3c(cccc31)CCN2C(=O)c1ccc(Cl)cc1 (configuration not stated) | 6.59
27 | Cc1csc(CC(=O)N2CCc3cccc4c3C2CNC4=O)n1 (configuration not stated) | 5.54
28 | O=C1NCC2c3c(cccc31)CCN2C(=O)CCc1ccccc1 (configuration not stated) | 6.46
29 | O=C1NCC2c3c(cccc31)CCN2C(=O)C1CCCC1 (configuration not stated) | 6.26
30 | O=C1NCC2c3c(cccc31)CCN2C(=O)CCc1cnccn1 (configuration not stated) | 6.48
31 | O=C1NCC2c3c(cccc31)CCN2C(=O)CCn1cnc2ccccc21 (configuration not stated) | 5.80
32 | O=C1NCC2c3c(cccc31)CCN2C(=O)CN1CCN(c2ccccc2)CC1 (configuration not stated) | 6.36
33 | O=C1NCC2c3c(cccc31)CCN2C(=O)C1CNC1 (configuration not stated) | 6.18
34 | O=C1NCC2c3c(cccc31)CCN2C(=O)[C@@H]1CCCN1 (some centres not stated) | 6.74
35 | O=C1NCC2c3c(cccc31)CCN2Cc1ccccc1 (configuration not stated) | 5.28
36 | O=C1NCC2c3c(cccc31)CCN2C(=O)Cc1ccccn1 (configuration not stated) | 6.64
37 | O=C1NCC2c3c(cccc31)CCN2C(=O)Cc1ccccc1 (configuration not stated) | 6.64
38 | COc1ccc(CC(=O)N2CCc3cccc4c3C2CNC4=O)cc1 (configuration not stated) | 6.80
39 | COc1ccccc1CC(=O)N1CCc2cccc3c2C1CNC3=O (configuration not stated) | 5.77
40 | Cn1cc(CCC(=O)N2CCc3cccc4c3C2CNC4=O)cn1 (configuration not stated) | 6.38
41 | CN(C)C(=O)CCC(=O)N1CCc2cccc3c2C1CNC3=O (configuration not stated) | 5.55

biological target: T2, Poly [ADP-ribose] polymerase 2 (Homo sapiens, UniProt Q9UGN5); experiment: Inhibition of PARP2 at 1 uM; conditions: not given
T2 sequence (Q9UGN5 whole entry): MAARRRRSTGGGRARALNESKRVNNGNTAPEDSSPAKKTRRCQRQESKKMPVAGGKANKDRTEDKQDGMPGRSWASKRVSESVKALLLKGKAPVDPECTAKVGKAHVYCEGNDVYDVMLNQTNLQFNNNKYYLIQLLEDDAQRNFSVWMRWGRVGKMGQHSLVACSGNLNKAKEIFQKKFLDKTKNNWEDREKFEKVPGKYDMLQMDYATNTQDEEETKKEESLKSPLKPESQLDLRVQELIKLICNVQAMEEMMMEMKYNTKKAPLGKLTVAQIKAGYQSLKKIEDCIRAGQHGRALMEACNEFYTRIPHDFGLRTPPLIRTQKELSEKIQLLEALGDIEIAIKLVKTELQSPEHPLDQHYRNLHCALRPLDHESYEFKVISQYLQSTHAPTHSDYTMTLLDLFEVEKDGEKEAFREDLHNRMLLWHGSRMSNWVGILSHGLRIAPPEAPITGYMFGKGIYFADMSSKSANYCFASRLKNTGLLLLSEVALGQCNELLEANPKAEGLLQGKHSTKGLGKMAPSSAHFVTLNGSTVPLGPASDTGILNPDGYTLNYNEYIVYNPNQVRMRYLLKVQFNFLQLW

Row | inhibition | SMILES
42 | inactive | O=C1CC2NCCc3cccc(c32)N1 (configuration not stated)

biological target: T1, Poly [ADP-ribose] polymerase 1; experiment: Inhibition of human PARP1 at 1 uM by scintillation proximity assay; conditions: not given

Row | inhibition | SMILES
43 | inactive | O=C1CC2NCCc3cccc(c32)N1 (configuration not stated)

tested on: not listed separately; experiment: Intrinsic clearance in rat liver microsomes; assay type: ADME, Microsome; conditions: not given

Row | SMILES | microsomal CLint [µL/min/mg]
44 | O=C1NCC2c3c(cccc31)CCN2C(=O)CCc1cnccn1 (configuration not stated) | 24

biological target: T2, Poly [ADP-ribose] polymerase 2; experiment: Inhibition of PARP2; conditions: not given

Row | SMILES | pIC50
45 | O=C1NCC2c3c(cccc31)CCN2C(=O)CCc1cnccn1 (configuration not stated) | 9.00

biological target: T3, Protein mono-ADP-ribosyltransferase PARP3 (Homo sapiens, UniProt Q9Y6F1); experiment: Inhibition of PARP3; conditions: not given
T3 sequence (Q9Y6F1 whole entry): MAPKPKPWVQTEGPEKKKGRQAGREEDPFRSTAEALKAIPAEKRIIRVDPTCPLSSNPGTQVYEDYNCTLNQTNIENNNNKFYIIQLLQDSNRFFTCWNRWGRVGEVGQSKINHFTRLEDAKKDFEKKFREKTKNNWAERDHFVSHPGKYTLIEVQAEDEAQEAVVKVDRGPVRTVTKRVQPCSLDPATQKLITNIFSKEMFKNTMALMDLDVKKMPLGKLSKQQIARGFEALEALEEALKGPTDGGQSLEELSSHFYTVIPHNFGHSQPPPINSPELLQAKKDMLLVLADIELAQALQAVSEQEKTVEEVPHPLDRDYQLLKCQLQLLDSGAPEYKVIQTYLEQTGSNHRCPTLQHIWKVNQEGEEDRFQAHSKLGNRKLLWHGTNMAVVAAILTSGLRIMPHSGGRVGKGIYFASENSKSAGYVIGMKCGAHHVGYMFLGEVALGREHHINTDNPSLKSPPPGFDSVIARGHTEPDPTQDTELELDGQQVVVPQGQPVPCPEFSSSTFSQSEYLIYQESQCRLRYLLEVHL

Row | SMILES | pIC50
46 | O=C1NCC2c3c(cccc31)CCN2C(=O)CCc1cnccn1 (configuration not stated) | 7.15

biological target: Protein mono-ADP-ribosyltransferase PARP4 (Homo sapiens, UniProt Q9UKK3); experiment: Inhibition of VPARP; conditions: not given
Sequence (Q9UKK3 whole entry): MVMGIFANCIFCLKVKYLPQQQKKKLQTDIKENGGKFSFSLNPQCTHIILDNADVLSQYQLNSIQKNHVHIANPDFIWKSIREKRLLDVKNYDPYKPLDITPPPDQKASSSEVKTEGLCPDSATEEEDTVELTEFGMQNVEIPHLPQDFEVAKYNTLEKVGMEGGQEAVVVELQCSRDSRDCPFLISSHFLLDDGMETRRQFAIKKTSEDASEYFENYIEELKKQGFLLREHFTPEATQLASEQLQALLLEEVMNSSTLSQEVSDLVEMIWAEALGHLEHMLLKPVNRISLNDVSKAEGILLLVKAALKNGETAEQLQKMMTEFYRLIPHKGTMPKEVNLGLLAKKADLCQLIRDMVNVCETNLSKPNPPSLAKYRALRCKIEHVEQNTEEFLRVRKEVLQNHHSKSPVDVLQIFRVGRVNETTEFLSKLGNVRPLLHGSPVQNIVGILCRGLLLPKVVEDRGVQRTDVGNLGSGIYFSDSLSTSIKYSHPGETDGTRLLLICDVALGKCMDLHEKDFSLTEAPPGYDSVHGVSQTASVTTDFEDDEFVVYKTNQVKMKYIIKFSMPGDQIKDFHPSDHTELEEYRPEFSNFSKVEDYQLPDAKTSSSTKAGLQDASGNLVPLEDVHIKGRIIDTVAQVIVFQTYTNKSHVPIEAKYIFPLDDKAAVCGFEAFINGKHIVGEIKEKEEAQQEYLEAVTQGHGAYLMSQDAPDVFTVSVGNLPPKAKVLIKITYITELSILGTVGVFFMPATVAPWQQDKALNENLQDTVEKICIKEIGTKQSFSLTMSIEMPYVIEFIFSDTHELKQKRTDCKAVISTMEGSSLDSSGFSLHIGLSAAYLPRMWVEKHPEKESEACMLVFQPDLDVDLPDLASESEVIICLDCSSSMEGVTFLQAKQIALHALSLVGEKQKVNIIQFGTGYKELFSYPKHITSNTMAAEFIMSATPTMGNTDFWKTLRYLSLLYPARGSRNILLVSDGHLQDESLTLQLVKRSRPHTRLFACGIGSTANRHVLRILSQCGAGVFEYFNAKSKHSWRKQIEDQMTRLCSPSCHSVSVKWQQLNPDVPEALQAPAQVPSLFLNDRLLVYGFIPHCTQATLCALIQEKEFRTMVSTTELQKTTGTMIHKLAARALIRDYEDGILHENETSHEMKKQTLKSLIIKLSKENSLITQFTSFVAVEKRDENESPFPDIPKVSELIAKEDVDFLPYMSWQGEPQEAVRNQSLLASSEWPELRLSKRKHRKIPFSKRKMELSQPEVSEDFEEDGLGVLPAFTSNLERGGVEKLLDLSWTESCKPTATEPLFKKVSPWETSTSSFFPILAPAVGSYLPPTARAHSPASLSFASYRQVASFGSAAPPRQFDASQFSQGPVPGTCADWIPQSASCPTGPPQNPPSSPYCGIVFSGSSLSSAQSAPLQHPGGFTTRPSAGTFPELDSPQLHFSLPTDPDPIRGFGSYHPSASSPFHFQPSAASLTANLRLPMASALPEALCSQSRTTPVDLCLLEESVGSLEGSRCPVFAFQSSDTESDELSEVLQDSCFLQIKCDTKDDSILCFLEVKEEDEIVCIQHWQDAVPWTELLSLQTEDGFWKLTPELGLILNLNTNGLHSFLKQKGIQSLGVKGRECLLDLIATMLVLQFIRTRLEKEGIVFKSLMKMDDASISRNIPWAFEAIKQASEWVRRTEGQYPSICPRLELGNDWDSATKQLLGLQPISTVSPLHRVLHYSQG

Row | SMILES | pIC50
47 | O=C1NCC2c3c(cccc31)CCN2C(=O)CCc1cnccn1 (configuration not stated) | 6.18

biological target: T4, Poly [ADP-ribose] polymerase tankyrase-1 (Homo sapiens, UniProt O95271); experiment: Inhibition of Tankyrase 1; conditions: not given
T4 sequence (O95271 whole entry): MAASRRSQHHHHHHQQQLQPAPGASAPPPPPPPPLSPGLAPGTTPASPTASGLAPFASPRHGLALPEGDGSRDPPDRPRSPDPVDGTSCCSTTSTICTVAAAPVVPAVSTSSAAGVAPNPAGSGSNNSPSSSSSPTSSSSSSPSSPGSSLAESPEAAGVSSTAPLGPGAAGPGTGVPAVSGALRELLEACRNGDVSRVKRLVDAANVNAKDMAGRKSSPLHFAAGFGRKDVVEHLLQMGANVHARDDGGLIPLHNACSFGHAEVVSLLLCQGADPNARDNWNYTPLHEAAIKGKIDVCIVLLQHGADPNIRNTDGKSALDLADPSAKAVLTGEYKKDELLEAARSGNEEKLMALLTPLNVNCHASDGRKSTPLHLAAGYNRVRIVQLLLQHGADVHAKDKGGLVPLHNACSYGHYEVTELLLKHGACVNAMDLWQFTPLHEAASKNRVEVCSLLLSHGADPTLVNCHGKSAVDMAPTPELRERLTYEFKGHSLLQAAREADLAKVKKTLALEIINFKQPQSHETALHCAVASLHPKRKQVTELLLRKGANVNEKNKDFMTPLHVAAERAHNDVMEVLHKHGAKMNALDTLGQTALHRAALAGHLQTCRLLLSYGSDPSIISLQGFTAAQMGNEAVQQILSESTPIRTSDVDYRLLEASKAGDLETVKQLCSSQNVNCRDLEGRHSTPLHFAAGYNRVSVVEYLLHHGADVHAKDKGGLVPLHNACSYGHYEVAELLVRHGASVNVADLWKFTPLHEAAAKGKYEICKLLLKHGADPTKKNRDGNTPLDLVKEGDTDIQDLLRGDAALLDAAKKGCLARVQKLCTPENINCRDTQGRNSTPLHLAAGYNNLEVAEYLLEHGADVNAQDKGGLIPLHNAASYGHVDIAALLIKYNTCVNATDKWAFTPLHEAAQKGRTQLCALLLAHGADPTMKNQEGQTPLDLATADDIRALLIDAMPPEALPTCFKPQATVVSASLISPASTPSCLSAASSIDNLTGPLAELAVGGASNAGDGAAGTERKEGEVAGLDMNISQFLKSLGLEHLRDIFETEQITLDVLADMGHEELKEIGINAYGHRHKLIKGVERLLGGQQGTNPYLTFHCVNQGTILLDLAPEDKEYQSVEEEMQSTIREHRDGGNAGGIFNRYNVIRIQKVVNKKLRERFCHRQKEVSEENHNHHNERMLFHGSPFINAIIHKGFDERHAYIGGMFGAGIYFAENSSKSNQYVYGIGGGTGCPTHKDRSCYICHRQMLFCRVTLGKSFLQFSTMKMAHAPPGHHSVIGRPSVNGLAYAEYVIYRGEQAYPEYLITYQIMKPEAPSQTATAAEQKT

Row | SMILES | pIC50
48 | O=C1NCC2c3c(cccc31)CCN2C(=O)CCc1cnccn1 (configuration not stated) | 5.70

tested on: not listed separately; experiment: Half life in rat at 3 mg/kg, iv and po; assay type: ADME, organism-based; set-up: dose 3 mg/kg, route oral; conditions: in vivo
How it was run: (§1)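 Rats received the compound both intravenously and orally, each at 3 mg/kg. Reported PK parameters are half-life (h), volume of distribution (L/kg), clearance (ml/min/kg), oral bioavailability (%F) and oral AUC (μM h).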

Row | SMILES | half-life [h]
49 | O=C1NCC2c3c(cccc31)CCN2C(=O)CCc1cnccn1 (configuration not stated) | 1.2

tested on: Rattus norvegicus; experiment: Volume of distribution in rat at 3 mg/kg, iv and po; assay type: ADME, organism-based; set-up: dose 3 mg/kg, route oral; conditions: in vivo; how it was run: as §1

Row | SMILES | Vd [L/kg]
50 | O=C1NCC2c3c(cccc31)CCN2C(=O)CCc1cnccn1 (configuration not stated) | 2

tested on: not listed separately; experiment: Inhibition of Cytochrome P450 at 10 uM; assay type: ADME; conditions: not given

Row | SMILES | Activity
51 | O=C1NCC2c3c(cccc31)CCN2C(=O)CCc1cnccn1 (configuration not stated) | Not Active

biological target: Voltage-gated inwardly rectifying potassium channel KCNH2 (Homo sapiens, UniProt Q12809); experiment: Binding affinity to potassium channel IKr at 10 uM; conditions: not given
Sequence (Q12809 whole entry): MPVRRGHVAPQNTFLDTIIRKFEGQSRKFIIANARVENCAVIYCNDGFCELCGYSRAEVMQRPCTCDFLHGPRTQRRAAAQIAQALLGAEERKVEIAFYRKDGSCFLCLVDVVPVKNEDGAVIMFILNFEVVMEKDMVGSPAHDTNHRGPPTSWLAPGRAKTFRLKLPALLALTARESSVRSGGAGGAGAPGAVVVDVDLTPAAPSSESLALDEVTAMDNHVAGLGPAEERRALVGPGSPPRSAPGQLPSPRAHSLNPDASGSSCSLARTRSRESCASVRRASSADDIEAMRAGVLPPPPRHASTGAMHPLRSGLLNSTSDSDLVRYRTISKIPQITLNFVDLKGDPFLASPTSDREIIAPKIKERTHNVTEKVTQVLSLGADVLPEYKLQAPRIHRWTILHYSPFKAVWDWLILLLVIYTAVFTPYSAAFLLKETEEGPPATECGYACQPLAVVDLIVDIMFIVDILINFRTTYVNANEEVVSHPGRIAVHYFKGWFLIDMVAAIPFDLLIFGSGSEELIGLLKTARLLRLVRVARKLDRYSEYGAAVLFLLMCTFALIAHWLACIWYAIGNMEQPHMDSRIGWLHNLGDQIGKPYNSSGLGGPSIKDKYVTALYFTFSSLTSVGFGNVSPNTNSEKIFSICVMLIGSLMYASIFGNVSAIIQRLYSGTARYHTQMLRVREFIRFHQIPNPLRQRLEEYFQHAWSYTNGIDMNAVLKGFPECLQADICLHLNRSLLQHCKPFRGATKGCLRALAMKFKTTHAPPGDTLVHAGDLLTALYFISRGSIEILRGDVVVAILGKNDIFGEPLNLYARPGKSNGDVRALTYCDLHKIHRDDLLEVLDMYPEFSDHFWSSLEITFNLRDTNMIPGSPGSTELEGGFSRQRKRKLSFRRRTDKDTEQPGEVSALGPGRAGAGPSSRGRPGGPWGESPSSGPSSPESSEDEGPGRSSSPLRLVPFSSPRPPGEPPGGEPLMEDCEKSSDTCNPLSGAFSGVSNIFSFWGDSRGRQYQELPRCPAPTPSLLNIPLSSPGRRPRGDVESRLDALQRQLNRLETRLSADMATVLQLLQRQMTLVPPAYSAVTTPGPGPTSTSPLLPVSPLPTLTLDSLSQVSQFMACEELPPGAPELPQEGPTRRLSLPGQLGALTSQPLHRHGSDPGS

Row | SMILES | Activity
52 | O=C1NCC2c3c(cccc31)CCN2C(=O)CCc1cnccn1 (configuration not stated) | Not Active
